Most compounds without a hit are left out; they make up all but 4.6% or so of the library.
GPR7 antag = GPR7 receptor antagonists, primary screen, cell-based, fluorescence, single concentration; Neuropeptides B/W receptor type 1 (Homo sapiens), P48145; GPR7-expressing cells, fluorescence antagonist assay; inhibition, % at 4.4 µM; 290,000 tested, 1.1% active; in the data active = inhibition above about 16%, passing the limit was not always enough;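 note: cells stimulated with the agonist NPW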
Target sequence (P48145 whole entry, looked up): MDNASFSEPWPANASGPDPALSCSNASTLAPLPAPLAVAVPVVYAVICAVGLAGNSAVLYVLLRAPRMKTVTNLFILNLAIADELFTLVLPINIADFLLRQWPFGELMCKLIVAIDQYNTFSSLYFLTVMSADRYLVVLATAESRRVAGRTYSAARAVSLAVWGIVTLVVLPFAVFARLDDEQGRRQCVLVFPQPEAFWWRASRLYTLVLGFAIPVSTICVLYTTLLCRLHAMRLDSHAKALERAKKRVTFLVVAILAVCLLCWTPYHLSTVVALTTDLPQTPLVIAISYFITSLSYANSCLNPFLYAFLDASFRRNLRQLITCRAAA
OX1R antag-1 = OX1R (HCRTR1) antagonists, primary screen, fluorescence, CHO/OX1R cells, Fluo-8 calcium, orexin A. Orexin/Hypocretin receptor type 1 (Homo sapiens), O43613. Fluo-8 calcium fluorescence. inhibition, % at 5 µM. 330,000 tested, 0.43% active;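 active = inhibition above its plate's threshold, mean inhibition of all tested compounds on the plate plus 3 SD, cut at about 37% in these data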
Target sequence (O43613 whole entry, looked up): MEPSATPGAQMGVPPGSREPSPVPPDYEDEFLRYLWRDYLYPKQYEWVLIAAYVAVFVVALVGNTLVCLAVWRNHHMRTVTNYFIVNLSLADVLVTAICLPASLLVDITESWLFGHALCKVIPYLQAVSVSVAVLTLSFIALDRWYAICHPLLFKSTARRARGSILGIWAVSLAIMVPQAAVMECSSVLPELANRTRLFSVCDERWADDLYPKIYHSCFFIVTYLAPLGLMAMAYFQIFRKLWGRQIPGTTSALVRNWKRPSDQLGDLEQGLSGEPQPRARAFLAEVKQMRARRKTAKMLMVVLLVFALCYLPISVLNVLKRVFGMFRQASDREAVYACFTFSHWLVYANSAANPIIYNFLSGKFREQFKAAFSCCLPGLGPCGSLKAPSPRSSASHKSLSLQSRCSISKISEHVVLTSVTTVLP
TAAR1 ag = human TAAR1 agonists, primary screen, Fluo-8 calcium fluorescence, CHO RD-HGA16 cells; Trace amine-associated receptor 1 (Homo sapiens), Q96RJ0; vehicle wells 0%, saturating PEA agonist 100%; activation, % at 3 µM; 360,000 tested, 0.99% active;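 active = activation above the mean activation of all test compounds in the run plus 3 SD, cut at about 38% in these data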
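Test system: RD-HGA16 (CHO) cells co-expressing Gα16 and hTAAR1; dosing: one-point dosing at 3 µM (nominal); timing: 17-24 h seeding, 75 min 37 °C dye, 30 min RT; signal: kinetic Fluo-8 calcium fluorescence; read-out basis: % activation relative to PEA EC100 response; controls: DMSO and PEA EC100; replicates: n 1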
TAAR1 antagonist = human TAAR1 antagonists, primary screen, Fluo-8 calcium fluorescence, CHO RD-HGA16 cells | Trace amine-associated receptor 1 (Homo sapiens), Q96RJ0 | antagonist | inhibition, % at 3 µM | 360,000 tested, 1.5% active;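 active = inhibition above a per-plate cutoff, the mean inhibition of test compounds on that plate plus 3 SD, cut at about 49% in these data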
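Test system: hTAAR1-expressing CHO RD-HGA16 cells, Gα16-coupled; Probe or stimulus: EC80 β-phenethylamine stimulus; Compound dosing: single nominal final test compound concentration of 3 µM; Timing: 140 s kinetic read after compound, 140 s after agonist; Signal: Fluo-8 calcium-sensitive fluorescence; Measure: % inhibition of agonist calcium response; Controls: DMSO and EC80 PEA controls.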
CHO parental Ca = ATP-evoked calcium signal inhibitors, parental CHO, primary screen, counter-screen for OX1R antagonist project, cell-based, fluorescence, Fluo-8 calcium dye; parental CHO-K1, ATP-induced calcium, Fluo-8 fluorescence; inhibition, % at 5.6 µM; 330,000 tested, 0.63% active; AID 463079, 2010;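 active = inhibition above that plate's mean sample inhibition plus 3 SD, cut at about 26% in these data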
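Test system: untransfected parental CHO cell line. Compound: one dose, 5.6 µM nominal. Detection: intracellular calcium via Fluo-8 no-wash fluorescent dye. Measure: % inhibition. Benchmarks: ATP-challenged DMSO wells low, unchallenged DMSO wells high.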
OX1R antag-2 = antagonists of human orexin 1 receptor (OX1R) | inhibition, % at 6.6 µM | OX1R-expressing cells, FRET antagonist read-out | 330,000 tested, 1.8% active | Orexin/Hypocretin receptor type 1 (Homo sapiens), O43613; in the data active = inhibition mostly above about 38%, no sharp cut-off; inactive = mostly below about 40%
Each line names hits and unclear results; the compound was inactive in the other large screens.

Cc1cc(C)c(C)c(S(=O)(=O)N2CCC(C(=O)OCC(=O)N3c4ccccc4NC(=O)C3(C)C)CC2)c1C	TAAR1 antagonist 49
COC(=O)C(Cc1ccc(OC(=O)c2ccccc2Cl)cc1)N1Cc2ccccc2C1=O (centres undefined)	TAAR1 antagonist 59
C=CCOc1c(CCC)cc(CCC)cc1C(N)=O	CHO parental Ca 94
CC(=O)Oc1ccc(CN2C(=O)C(CCc3ccccc3)ON=C2c2cnccn2)cc1 (centres undefined)	none (no result: GPR7 antag, OX1R antag-1, CHO parental Ca, OX1R antag-2)
CC(C)c1ccc(/C=C2\SC(N3CCOCC3)=NC2=O)cc1	none
C=CCOC(=O)C1=C(C)N=C2SCCC(=O)N2C1c1ccc(OC(=O)c2ccco2)cc1 (centres undefined)	GPR7 antag 25
O=C(Nc1ccccc1F)C1CCCN(S(=O)(=O)c2cccc3cccnc23)C1 (centres undefined)	OX1R antag-2 35.1
CC(=O)N(Cc1c(C#N)c2ccccc2n1C)c1ccccc1	none
c1cncc(CSc2nnc3ccc(-c4ccncc4)nn23)c1	OX1R antag-2 39
CC(NS(=O)(=O)c1ccc2[nH]c(=O)[nH]c2c1)c1ccc(F)cc1 (centres undefined)	none (no result: GPR7 antag, OX1R antag-1, CHO parental Ca, OX1R antag-2)
COC(=O)c1ccc(CSc2nc3ccccc3c(=O)n2Cc2ccco2)o1	OX1R antag-1 50.1, TAAR1 antagonist 59.8, CHO parental Ca 37.2
O=C1CCCN1CCCNc1ncccc1[N+](=O)[O-]	OX1R antag-2 43
COc1ccc(/C=C2/SC(=S)N(Cc3ccccc3)C2=O)cc1O	none (no result: OX1R antag-1, CHO parental Ca, OX1R antag-2)
O=C(O)CCNc1cc(N2CCN(C(=O)c3ccco3)CC2)c2noc3c2c1C(=O)c1ccccc1-3	OX1R antag-2 76
COc1ccc(CC(=O)O/N=C(\N)Cc2cccc3ccccc23)cc1	none
CCOc1cccc(C(=O)Nc2cccc(-c3nnc(-c4ccccc4)o3)c2)c1	none
Cc1ccc(-n2ccnc(SCC(=O)NCCc3ccccc3)c2=O)cc1F	TAAR1 ag 37.5 (no result: GPR7 antag)
CCCCn1c(CNC(=O)C23CC4CC(CC(C4)C2)C3)nnc1SC(C)CC (centres undefined)	none
FC(F)(F)c1cccc(NC(=S)N2CCN(c3cccc(C(F)(F)F)c3)CC2)c1	CHO parental Ca 69.5
CCOc1ccc(S(=O)(=O)N2CCC(C(=O)NCCc3ccc(OC)c(OC)c3)CC2)cc1	none
CCC(NC(=O)Nc1nnc(C(F)(F)F)s1)(C(F)(F)F)C(F)(F)F	GPR7 antag 29, OX1R antag-1 65, CHO parental Ca 81, OX1R antag-2 60
COCCCNC(=S)N(CCCO)Cc1cc2cc3c(cc2[nH]c1=O)OCO3	none
Cc1ccc(OCCN2CCN(c3ncnc4sc(C)c(C)c34)CC2)cc1	OX1R antag-2 44
O=C(CCCNC(=O)/C(=C/c1ccc(F)cc1)NC(=O)c1ccccc1)OCc1ccccc1	none
COc1ccc(-c2cc(NC(=O)Cc3c[nH]c4ccccc34)ccc2N(C)c2cccnc2)cc1F	none (no result: GPR7 antag, OX1R antag-1, CHO parental Ca, OX1R antag-2)
CN(C)CCCNc1ncnc2scc(-c3ccccc3)c12	none
Cc1cccn2c(=O)c3cc(C(=O)NCc4ccc(F)cc4)c(=N)n(CC4CCCO4)c3nc12 (centres undefined)	none
CCCCN=C1NN=C(c2cc3ccccc3o2)CS1	none
Fc1cccc(CCN2CCNC[C@@H]2CC2CCCCC2)c1	TAAR1 ag 39.2 (no result: GPR7 antag)
Cc1csc(SCC(=O)c2cc(C)n(Cc3cccs3)c2C)n1	CHO parental Ca 42
CC(C(=O)Nc1ccc2c(c1)OCCO2)N1Cc2ccccc2C1=O (centres undefined)	none
CN1CCN(CCCNC(=O)c2ccc(/C=C3/Sc4ccccc4N(Cc4cccc(Cl)c4)C3=O)cc2)CC1	TAAR1 antagonist 57 (no result: OX1R antag-1, CHO parental Ca, OX1R antag-2)
COc1ccc2oc(C(=O)c3ccccc3)c(N)c2c1	OX1R antag-2 64
O=C(COC(=O)c1ccc(O)cc1)Nc1ccccc1-c1ccccc1	TAAR1 antagonist 61, CHO parental Ca 43
COc1cc(Cl)c(CNC[C@H]2O[C@@H](n3cnc4c(=O)[nH]c(N)nc43)[C@H](O)[C@@H]2O)c(Cl)c1O	none (no result: GPR7 antag, OX1R antag-1, CHO parental Ca, OX1R antag-2)
CN(C(=O)c1ccc(NC(=O)Cc2cccc([N+](=O)[O-])c2)cc1)C1CC1	none (no result: GPR7 antag)
NC1=Nc2cccc3cccc1c23	OX1R antag-2 71
CCOc1ccc(CCNC(=O)COC(=O)c2nccnc2N)cc1OCC	none (no result: GPR7 antag)
CSc1nnc(N2C(=O)C(O)=C(C(=O)c3ccco3)C2c2ccc(F)cc2)s1 (centres undefined)	none
CCn1c(SCC(=O)Nc2cccc(NC(C)=O)c2)nnc1-c1ccco1	none
COc1cccc(Cn2c(C(C)n3c(C)nc4ccccc43)nc3ccccc32)c1 (centres undefined)	none (no result: GPR7 antag, OX1R antag-1, CHO parental Ca, OX1R antag-2)
CCN(CC)C(=O)c1cccc(-c2csc(C(C)(O)c3ccccc3)n2)c1 (centres undefined)	none (no result: GPR7 antag, OX1R antag-1, CHO parental Ca, OX1R antag-2)
Cc1cc(C(=O)COC(=O)c2ccncc2)c(C)n1CCc1ccc(F)cc1	TAAR1 ag 48
CCOC(=O)c1[nH]c(C)c(C(=O)Nc2ccc(Cl)cc2)c1C	TAAR1 ag 39.1
CCOc1ccc(NC(=O)CN(C)C(=O)CC2OC(=O)c3ccccc32)cc1OCC (centres undefined)	none (no result: GPR7 antag)
O=C(c1cc(-c2cccs2)nc2ccccc12)N1CCN(S(=O)(=O)c2ccccc2)CC1	none
CCOC(=O)c1cc(C)sc1/N=C/C1=C(O)CCCC1=O	none
CC(C)(C)OC(=O)NCc1ccc(CNC(=O)c2[nH]cnc2C(=O)N[C@@H](Cc2ccccc2)C(=O)OCc2ccccc2)cc1	none
CCCCc1ccc(S(=O)(=O)NC(=O)C2(C)CCN2C(=O)CC2CC2)cc1 (centres undefined)	none (no result: GPR7 antag, OX1R antag-1, CHO parental Ca, OX1R antag-2)
O=C(c1nc2ccccn2c1CN1CCCC(O)C1)N1CCN(C2CCCCC2)CC1 (centres undefined)	none
Cc1c(Cl)cccc1NC(=S)NCc1ccccc1	none
CN1CCN([C@H]2CS(=O)(=O)N[C@@H]2COCc2ccccc2)CC1	none (no result: GPR7 antag, OX1R antag-1, CHO parental Ca, OX1R antag-2)
O=C(OCC(=O)N1CCCC1)c1c2c(nc3ccccc13)CCCCC2	none
Cc1ccc(C)c(NS(=O)(=O)c2csc(C(N)=O)c2)c1	none
O=C(C1CCCN(S(=O)(=O)c2cccc3cccnc23)C1)N1CCc2ccccc21 (centres undefined)	OX1R antag-2 70.3
CCCCSc1cnn(-c2ccccc2)c(=O)c1SCCCC	CHO parental Ca 30
O=C(Nc1cccc(O)c1)c1cnn2cccnc12	none
Cc1nn(C)c(NC(=O)c2ccc(Cl)cc2Cl)c1Br	none
Cc1ccc([N+](=O)[O-])cc1NC(=O)c1ccc(C(C)(C)C)cc1	TAAR1 antagonist 53
Cc1ccc(NC(=O)C(C)c2ccc([N+](=O)[O-])cc2)cc1Cl (centres undefined)	GPR7 antag 40
COc1ccc(NC(=O)Nc2cccc(C(F)(F)F)c2)cn1	OX1R antag-1 46.5, CHO parental Ca 40.8
Cc1ccc(OCC(=O)Nc2ccc([N+](=O)[O-])cn2)cc1C	CHO parental Ca 42
O=C(CSc1nc2ccccc2c(=O)n1Cc1ccco1)c1ccc(F)cc1	TAAR1 antagonist 49.8
CCC(=O)N/C(=N/c1nc(C)cc(C)n1)Nc1ccccc1	none
Cc1ccc(C)c(N2CCN(C(=O)C3CCCN(S(=O)(=O)c4c(C)noc4C)C3)CC2)c1 (centres undefined)	TAAR1 antagonist 53

High-throughput results as filed in PubChem.
